The source made the active and inactive calls. The rule behind the calls is not given here.
Legend:
Type in all cases: functional
Blastomyces dermatitidis [1] = assay: Antifungal activity against Blastomyces dermatitidis Gilchrist & Stokes isolate 1107 at 10 ug/ml after 1 week (reference value: 20 mm)
Procedure, shortened: (§1)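 Mycelial phase grown on Sabouraud dextrose agar at 25°C. Agar pH was set to 6 before the test solution was added and was 5.0-5.5 after. Test solutions contained HOAc and Me2SO, and solvent and blank controls were included. Each quadrant was center-inoculated with a 2 × 2 mm piece of a 2-week-old mycelial culture. Colony diameter was measured weekly for 3 weeks and reported as total increments (mm). Duplicates were run.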

Histoplasma capsulatum [2] = assay: Antifungal activity against Histoplasma capsulatum Darling isolate 1098 at 100 ug/ml after 1 week (reference value: 12 mm)
Blastomyces dermatitidis [3] = assay: Antifungal activity against Blastomyces dermatitidis Gilchrist & Stokes isolate 1099 at 80 ug/ml after 3 weeks (reference value: 34 mm); conditions: Gilchrist & Stokes isolate 1099, 504 h, read-out: DIZ; procedure, shortened: as §1
Histoplasma capsulatum [4] = assay: Antifungal activity against Histoplasma capsulatum Darling isolate 1098 at 100 ug/ml after 2 weeks (reference value: 21 mm)
Blastomyces dermatitidis [5] = assay: Antifungal activity against Blastomyces dermatitidis Gilchrist & Stokes isolate 1107 at 10 ug/ml after 3 weeks (reference value: 40 mm); conditions: Gilchrist & Stokes isolate 1107, 504 h, read-out: DIZ; procedure, shortened: as §1
Histoplasma capsulatum [6] = assay: Antifungal activity against Histoplasma capsulatum Darling isolate 1106 at 10 ug/ml after 2 weeks (reference value: 25 mm); conditions: Darling isolate 1106, 336 h, read-out: DIZ
Histoplasma capsulatum [7] = assay: Antifungal activity against Histoplasma capsulatum Darling isolate 1106 at 80 ug/ml after 1 week (reference value: 14 mm)
Blastomyces dermatitidis [8] = assay: Antifungal activity against Blastomyces dermatitidis Gilchrist & Stokes isolate 1099 at 100 ug/ml after 1 week (reference value: 14 mm)
Histoplasma capsulatum [9] = assay: Antifungal activity against Histoplasma capsulatum Darling isolate 1106 at 100 ug/ml after 2 weeks (reference value: 25 mm)
Blastomyces dermatitidis [10] = assay: Antifungal activity against Blastomyces dermatitidis Gilchrist & Stokes isolate 1099 at 60 ug/ml after 3 weeks (reference value: 34 mm); conditions: Gilchrist & Stokes isolate 1099, 504 h, read-out: DIZ; procedure, shortened: as §1
Blastomyces dermatitidis [11] = assay: Antifungal activity against Blastomyces dermatitidis Gilchrist & Stokes isolate 1099 at 40 ug/ml after 3 weeks (reference value: 34 mm); conditions: Gilchrist & Stokes isolate 1099, 504 h, read-out: DIZ; procedure, shortened: as §1
Blastomyces dermatitidis [12] = assay: Antifungal activity against Blastomyces dermatitidis Gilchrist & Stokes isolate 1099 at 80 ug/ml after 2 weeks (reference value: 27 mm)
Histoplasma capsulatum [13] = assay: Antifungal activity against Histoplasma capsulatum Darling isolate 1098 at 60 ug/ml after 1 week (reference value: 12 mm)
Histoplasma capsulatum [14] = assay: Antifungal activity against Histoplasma capsulatum Darling isolate 1098 at 10 ug/ml after 3 weeks (reference value: 28 mm); conditions: Darling isolate 1098, 504 h, read-out: DIZ
Histoplasma capsulatum [15] = assay: Antifungal activity against Histoplasma capsulatum Darling isolate 1098 at 80 ug/ml after 3 weeks (reference value: 28 mm)
Histoplasma capsulatum [16] = assay: Antifungal activity against Histoplasma capsulatum Darling isolate 1106 at 80 ug/ml after 3 weeks (reference value: 31 mm)
Histoplasma capsulatum [17] = assay: Antifungal activity against Histoplasma capsulatum Darling isolate 1106 at 100 ug/ml after 1 week (reference value: 14 mm)
Histoplasma capsulatum [18] = assay: Antifungal activity against Histoplasma capsulatum Darling isolate 1098 at 40 ug/ml after 3 weeks (reference value: 28 mm); conditions: Darling isolate 1098, 504 h, read-out: DIZ
Histoplasma capsulatum [19] = assay: Antifungal activity against Histoplasma capsulatum Darling isolate 1106 at 60 ug/ml after 1 week (reference value: 14 mm)
Histoplasma capsulatum [20] = assay: Antifungal activity against Histoplasma capsulatum Darling isolate 1098 at 60 ug/ml after 2 weeks (reference value: 21 mm); conditions: Darling isolate 1098, 336 h, read-out: DIZ
Blastomyces dermatitidis [21] = assay: Antifungal activity against Blastomyces dermatitidis Gilchrist & Stokes isolate 1099 at 80 ug/ml after 1 week (reference value: 14 mm)
Histoplasma capsulatum [22] = assay: Antifungal activity against Histoplasma capsulatum Darling isolate 1106 at 20 ug/ml after 1 week (reference value: 14 mm); conditions: Darling isolate 1106, 168 h, read-out: DIZ
Histoplasma capsulatum [23] = assay: Antifungal activity against Histoplasma capsulatum Darling isolate 1098 at 20 ug/ml after 2 weeks (reference value: 21 mm); conditions: Darling isolate 1098, 336 h, read-out: DIZ
Histoplasma capsulatum [24] = assay: Antifungal activity against Histoplasma capsulatum Darling isolate 1098 at 10 ug/ml after 2 weeks (reference value: 21 mm); conditions: Darling isolate 1098, 336 h, read-out: DIZ
Histoplasma capsulatum [25] = assay: Antifungal activity against Histoplasma capsulatum Darling isolate 1098 at 40 ug/ml after 2 weeks (reference value: 21 mm); conditions: Darling isolate 1098, 336 h, read-out: DIZ
Blastomyces dermatitidis [26] = assay: Antifungal activity against Blastomyces dermatitidis Gilchrist & Stokes isolate 1099 at 100 ug/ml after 3 weeks (reference value: 34 mm); procedure, shortened: as §1
Blastomyces dermatitidis [27] = assay: Antifungal activity against Blastomyces dermatitidis Gilchrist & Stokes isolate 1099 at 10 ug/ml after 3 weeks (reference value: 34 mm); conditions: Gilchrist & Stokes isolate 1099, 504 h, read-out: DIZ; procedure, shortened: as §1
Blastomyces dermatitidis [28] = assay: Antifungal activity against Blastomyces dermatitidis Gilchrist & Stokes isolate 1099 at 60 ug/ml after 1 week (reference value: 14 mm)
Blastomyces dermatitidis [29] = assay: Antifungal activity against Blastomyces dermatitidis Gilchrist & Stokes isolate 1107 at 100 ug/ml after 3 weeks (reference value: 40 mm); conditions: Gilchrist & Stokes isolate 1107, 504 h, read-out: DIZ; procedure, shortened: as §1
Histoplasma capsulatum [30] = assay: Antifungal activity against Histoplasma capsulatum Darling isolate 1106 at 60 ug/ml after 3 weeks (reference value: 31 mm)
Blastomyces dermatitidis [31] = assay: Antifungal activity against Blastomyces dermatitidis Gilchrist & Stokes isolate 1107 at 40 ug/ml after 3 weeks (reference value: 40 mm); conditions: Gilchrist & Stokes isolate 1107, 504 h, read-out: DIZ; procedure, shortened: as §1
Histoplasma capsulatum [32] = assay: Antifungal activity against Histoplasma capsulatum Darling isolate 1106 at 10 ug/ml after 3 weeks (reference value: 31 mm); conditions: Darling isolate 1106, 504 h, read-out: DIZ
Histoplasma capsulatum [33] = assay: Antifungal activity against Histoplasma capsulatum Darling isolate 1106 at 40 ug/ml after 1 week (reference value: 14 mm)
Histoplasma capsulatum [34] = assay: Antifungal activity against Histoplasma capsulatum Darling isolate 1098 at 100 ug/ml after 3 weeks (reference value: 28 mm)
Histoplasma capsulatum [35] = assay: Antifungal activity against Histoplasma capsulatum Darling isolate 1106 at 80 ug/ml after 2 weeks (reference value: 25 mm)
Blastomyces dermatitidis [36] = assay: Antifungal activity against Blastomyces dermatitidis Gilchrist & Stokes isolate 1107 at 80 ug/ml after 1 week (reference value: 20 mm)
Blastomyces dermatitidis [37] = assay: Antifungal activity against Blastomyces dermatitidis Gilchrist & Stokes isolate 1099 at 40 ug/ml after 1 week (reference value: 14 mm)
Blastomyces dermatitidis [38] = assay: Antifungal activity against Blastomyces dermatitidis Gilchrist & Stokes isolate 1099 at 40 ug/ml after 2 weeks (reference value: 27 mm); conditions: Gilchrist & Stokes isolate 1099, 336 h, read-out: DIZ; procedure, shortened: as §1
Histoplasma capsulatum [39] = assay: Antifungal activity against Histoplasma capsulatum Darling isolate 1098 at 80 ug/ml after 2 weeks (reference value: 21 mm)
Histoplasma capsulatum [40] = assay: Antifungal activity against Histoplasma capsulatum Darling isolate 1098 at 10 ug/ml after 1 week (reference value: 12 mm); conditions: Darling isolate 1098, 168 h, read-out: DIZ
[41] = Darling isolate 1098, 336 h, read-out: DIZ
[42] = Darling isolate 1106, 168 h, read-out: DIZ
[43] = Darling isolate 1106, 336 h, read-out: DIZ
[44] = Darling isolate 1098, 504 h, read-out: DIZ
[45] = Darling isolate 1106, 504 h, read-out: DIZ

Row | Compound | Activity (Histoplasma capsulatum [2]) | zone of inhibition at 80 µg/mL (Blastomyces dermatitidis [3]) [mm] | zone of inhibition at 10 µg/mL (Blastomyces dermatitidis [5]) [mm] | zone of inhibition at 10 µg/mL (Histoplasma capsulatum [6]) [mm] | Activity (Blastomyces dermatitidis [8]) | zone of inhibition at 60 µg/mL (Blastomyces dermatitidis [10]) [mm] | zone of inhibition at 40 µg/mL (Blastomyces dermatitidis [11]) [mm] | Activity (Blastomyces dermatitidis [12]) | zone of inhibition at 10 µg/mL (Histoplasma capsulatum [14]) [mm] | Activity (Histoplasma capsulatum [17]) | zone of inhibition at 40 µg/mL (Histoplasma capsulatum [18]) [mm] | zone of inhibition at 60 µg/mL (Histoplasma capsulatum [20]) [mm] | Activity (Blastomyces dermatitidis [21]) | zone of inhibition at 20 µg/mL (Histoplasma capsulatum [22]) [mm] | zone of inhibition at 20 µg/mL (Histoplasma capsulatum [23]) [mm] | zone of inhibition at 10 µg/mL (Histoplasma capsulatum [24]) [mm] | zone of inhibition at 40 µg/mL (Histoplasma capsulatum [25]) [mm] | zone of inhibition at 10 µg/mL (Blastomyces dermatitidis [27]) [mm] | Activity (Blastomyces dermatitidis [28]) | zone of inhibition at 100 µg/mL (Blastomyces dermatitidis [29]) [mm] | further results
1 | C[C@@H]1CC[C@@H](c2ccoc2)N2C(O)[C@@](C)(Sc3ccccc3)CC[C@@H]12 (stereo not given in full) | Active | 4 | 32 | 19 | Active | 9 | 14 | Active | 25 | Active | 13 | 2 | Active | 6 | 14 | 19 | 9 | 27 | Active | 3 | zone of inhibition at 10 µg/mL (Blastomyces dermatitidis [1]; Gilchrist & Stokes isolate 1107, 168 h, read-out: DIZ): 13 mm; Activity (Histoplasma capsulatum [4]): Active; Activity (Histoplasma capsulatum [7]): Active; Activity (Histoplasma capsulatum [9]): Active; Activity (Histoplasma capsulatum [13]): Active; Activity (Histoplasma capsulatum [15]): Active; Activity (Histoplasma capsulatum [16]): Active; Activity (Histoplasma capsulatum [19]): Active; Activity (Blastomyces dermatitidis [26]): Active; Activity (Histoplasma capsulatum [30]): Active; zone of inhibition at 40 µg/mL (Blastomyces dermatitidis [31]): 18 mm; zone of inhibition at 10 µg/mL (Histoplasma capsulatum [32]): 25 mm; Activity (Histoplasma capsulatum [33]): inactive; Activity (Histoplasma capsulatum [34]): Active; Activity (Histoplasma capsulatum [35]): Active; Activity (Blastomyces dermatitidis [36]): Active; Activity (Blastomyces dermatitidis [37]): inactive; zone of inhibition at 40 µg/mL (Blastomyces dermatitidis [38]): 10 mm; Activity (Histoplasma capsulatum [39]): Active; zone of inhibition at 10 µg/mL (Histoplasma capsulatum [40]): 10 mm
2 | C[C@@H]1[C@H](O)[C@@H](C)/C=C/C=C/C=C/C=C/C=C/C=C/C=C/[C@H](O[C@@H]2O[C@H](C)[C@@H](O)[C@H](N)[C@@H]2O)C[C@@H]2O[C@](O)(C[C@@H](O)C[C@@H](O)[C@H](O)CC[C@@H](O)C[C@@H](O)CC(=O)O[C@H]1C)C[C@H](O)[C@H]2C(=O)O [AMPHOTERICIN B] | inactive | 2 | 15 | 12 | Active | 4 | 4 | Active | 19 | inactive | 16 | 9 | Active | 6 | 12 | 14 | 11 | 11 | Active | 11 | Activity (Blastomyces dermatitidis [1]): inactive; zone of inhibition at 100 µg/mL (Histoplasma capsulatum [4]; [41]): 8 mm; zone of inhibition at 80 µg/mL (Histoplasma capsulatum [7]; [42]): 5 mm; zone of inhibition at 100 µg/mL (Histoplasma capsulatum [9]; [43]): 6 mm; zone of inhibition at 60 µg/mL (Histoplasma capsulatum [13]; Darling isolate 1098, 168 h, read-out: DIZ): 4 mm; zone of inhibition at 80 µg/mL (Histoplasma capsulatum [15]; [44]): 14 mm; zone of inhibition at 80 µg/mL (Histoplasma capsulatum [16]; [45]): 12 mm; zone of inhibition at 60 µg/mL (Histoplasma capsulatum [19]; [42]): 6 mm; zone of inhibition at 100 µg/mL (Blastomyces dermatitidis [26]; Gilchrist & Stokes isolate 1099, 504 h, read-out: DIZ): 2 mm; zone of inhibition at 60 µg/mL (Histoplasma capsulatum [30]; [45]): 13 mm; zone of inhibition at 40 µg/mL (Blastomyces dermatitidis [31]): 13 mm; zone of inhibition at 10 µg/mL (Histoplasma capsulatum [32]): 17 mm; zone of inhibition at 40 µg/mL (Histoplasma capsulatum [33]; [42]): 6 mm; zone of inhibition at 100 µg/mL (Histoplasma capsulatum [34]; [44]): 14 mm; zone of inhibition at 80 µg/mL (Histoplasma capsulatum [35]; [43]): 7 mm; Activity (Blastomyces dermatitidis [36]): inactive; Activity (Blastomyces dermatitidis [37]): Active; zone of inhibition at 40 µg/mL (Blastomyces dermatitidis [38]): 2 mm; zone of inhibition at 80 µg/mL (Histoplasma capsulatum [39]; [41]): 10 mm; zone of inhibition at 10 µg/mL (Histoplasma capsulatum [40]): 8 mm

— ChEMBL document CHEMBL3272198, “Preparation and in vitro antifungal activities of some quinolizidine derived hemiaminals and beta-tert-amino sulfides” (1976)
